# A selection: hits, their analogues and other compounds. The true share with any hit is near 2.5%.
# PglD DTNB: C. jejuni PglD acetyltransferase inhibitors, primary screen, biochemical, DTNB colorimetric, single point. hit rate 0.098% among 360,000. inhibition, % at 12.5 µM. purified PglD enzyme, DTNB colorimetric CoA detection. AID 602405, 2012; in the data active = inhibition above about 16%, passing the limit was not always enough; inconclusive = no clear call, values can overlap the other calls
# SIRT5 inh: SIRT5 desuccinylase inhibitors, primary screen, biochemical, fluorescence imaging, single point, set 5 | hit rate 1.1% among 330,000 | NAD-dependent protein deacylase sirtuin-5, mitochondrial (Homo sapiens), Q9NXA8 | inhibition, % at 15 µM | Purified SirT5, succinyl-peptide AMC, trypsin-coupled fluorescence; in the data active = inhibition above about 15%; inconclusive = no clear call, values can overlap the other calls
# Target sequence (Q9NXA8 whole entry, looked up): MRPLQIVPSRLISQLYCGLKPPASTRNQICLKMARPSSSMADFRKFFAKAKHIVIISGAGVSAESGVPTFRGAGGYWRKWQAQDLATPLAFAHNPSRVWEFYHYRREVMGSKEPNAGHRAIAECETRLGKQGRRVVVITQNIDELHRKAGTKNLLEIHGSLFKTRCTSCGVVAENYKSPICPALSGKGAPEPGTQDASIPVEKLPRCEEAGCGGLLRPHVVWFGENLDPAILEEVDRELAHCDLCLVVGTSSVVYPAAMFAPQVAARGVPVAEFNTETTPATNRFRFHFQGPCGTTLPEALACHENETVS
# ERAP1 inh: human ERAP1 aminopeptidase inhibitors, primary screen, biochemical, single point, plate reader; hit rate 0.15% among 340,000; recombinant ERAP1, Leu-AMC fluorescence, 60 min; inhibition, % at 10.7 µM;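 active = mean replicate inhibition of at least 30%, or all replicates individually reaching that 30% level; inactive = mean below 30% and not every replicate reaching it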;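 also: 0% = neutral control wells and 100% = L-leucinethiol positive control wells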
# E-selectin induc: E-selectin induction in HUVECs, primary screen, imaging, HUVEC, immunofluorescence imaging, single point; AID 686992, 2013; hit rate 0.37% among 260,000; activation, % at 7.58 µM; normalized: neutral wells 0, TNF-alpha wells 100; P16581;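 active = mean E-selectin-positive cell signal at least 10% of the positive control, reached in at least 60% of replicates, without over 20% cell loss; inconclusive = no rule given, readout overlaps actives, possibly toxicity-flagged; inactive = the rest, including those meeting only one limit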
#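 material = human umbilical vein endothelial cells (HUVEC), E-selectin induction | quantity = 3,000 cells/well | medium = EGM-2 growth medium on 0.1% gelatin-coated wells | technique = immunofluorescence imaging | read-out basis = % PE-positive cells | control set = TNF-alpha positive control, DMSO neutral control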
# DENV2 CPE: inhibitors of DENV2 cytopathic effect, primary screen, cell-based, plate reader, single concentration; hit rate 1.7% among 350,000; DENV2-infected cells, cytopathic effect rescue; CPE inhibition, % at 9.99 µM; AID 651640, 2012; in the data active = CPE inhibition above about 20%, passing the limit was not always enough; inconclusive = no clear call, values can overlap the other calls; tested in BHK-21 cells;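 also: 0% = median of neutral control wells and 100% = median of positive control wells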
# * marks the source's active call; other numbers are inactive results; ? = inconclusive; / = no result given.
SMILES,PglD DTNB,SIRT5 inh,ERAP1 inh,E-selectin induc,DENV2 CPE
C/C=C/[C@@H](CC(=O)N1Cc2ccccc2C[C@H]1CO)[Si](C)(C)c1ccc(OC)cc1,0,-7,4,/,39*
N#C[C@H]1[C@H](c2ccccc2-c2ccccc2)[C@@H](CO)N1C(=O)Cc1cccnc1,/,-1,-1,0,35*
COCC(=O)Nc1ccc2c(c1)[C@@H]1C[C@@H](CC(=O)NCc3ccccc3OC)O[C@@H](CO)[C@@H]1O2,0,19*,-3,0,-1
Cc1ccc(-c2nn(-c3ccccc3)cc2C=C2SC(=S)N(CCS(=O)(=O)O)C2=O)cc1,3,55*,7,0,-5
NC(Cc1ccc(F)cc1)c1csc(Nc2cc(NCc3ccco3)ncn2)n1 (stereo unspecified),-3,1,3,1,13
CN(C)Cc1cn(CC[C@H]2CC[C@H](NC(=O)Cc3cccnc3)[C@H](CO)O2)nn1,3,1,4,1,-1
COc1ccccc1[N+](=O)[O-],4,/,-2,/,-8
C[C@H]1CCCCO[C@H](CN(C)S(=O)(=O)c2ccc(Cl)cc2)[C@@H](C)CN([C@@H](C)CO)C(=O)c2cc(NS(=O)(=O)c3ccccc3)ccc2O1,/,28*,2,0,3
COC(=O)C1=C(C)N(Cc2ccccc2C(F)(F)F)C(=NCc2ccc(C(F)(F)F)cc2)NC1c1ccc(Cl)cc1 (stereo unspecified),/,0,0,0,25*
CC1CC(C)CN(CCCNC(=O)c2cc3c(s2)-c2ccccc2OC3)C1 (stereo unspecified),0,-73,-54,/,4
COc1ccc2c3c([nH]c2c1)[C@H](CO)N(Cc1ccccn1)CC31CN(C(C)=O)C1,/,/,/,0,47*
O=C1CCC([N+](=O)[O-])C(C2CC=CCC2)N1 (stereo unspecified),/,-2,0,7,8
CCOc1ccccc1C=NN=Cc1ccccc1O,/,2,4,0,-3
CC1=CC(C)(C)n2c(O)c(N=N)c3cc(C)cc1c32,12,-1,0,-1,49*
COc1ccc(OCCn2cncn2)cc1,-4,/,/,/,/
COc1ccc(C2CC(=O)c3c(O)cc(O)cc3O2)cc1O (stereo unspecified),2,3,-1,/,23*
COc1ccc2c3c([nH]c2c1)[C@@H](CO)N(Cc1ccccc1F)CC31CN(C)C1,/,/,/,0,-4
C[C@@H]1CCCCO[C@H](CN(C)C)[C@@H](C)CN([C@@H](C)CO)C(=O)c2cc(NC(=O)Nc3ccc(F)cc3)ccc2O1,1,-7,0,0,-7
Cc1cc(NC(=O)CCC(=O)N(Cc2ccccc2)C(C(=O)NC2CCCC2)c2ccco2)no1 (stereo unspecified),0,78*,-1,/,-1
COc1ccc(CCNC(=O)COc2cc(=O)n(C)c3ccccc23)cc1OC,/,1,10,/,2
COc1cccc(NC(=O)N2CC[C@@H]3[C@H]2c2cc(-c4cccc(OC)c4)ccc2N(C)[C@H]3CO)c1,/,2,0,0,68*
O=C(O)CN1C(=O)/C(=C\c2ccccc2OCc2ccc(Cl)cc2Cl)SC1=S,2,1,8,1,3
C[C@@H](NC(=O)[C@H]1[C@H](CO)[C@H]2Cn3c(ccc(-c4ccccc4)c3=O)[C@@H]1N2C)c1ccccc1,-3,-3,-3,0,-4

# Compound activity (PubChem BioAssay)
